Reference: ChEMBL document CHEMBL1649151, “Urinary bactericidal activity of Doripenem versus that of levofloxacin in patients with complicated urinary tract infections or pyelonephritis” (Antimicrob Agents Chemother, 2009)
Values after ≈ are worked out from the molar mass of the structure shown.

Columns and labels:
Enterococcus faecalis [1] = test: Antimicrobial activity against Enterococcus faecalis 2297262-10 B-V isolated from patient with pyelonephritis assessed as >3-log reduction in urinary bacterial titer after 4 hrs; format: functional, Urine
Outline: (§1)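 Urine was collected before dosing and on day 3 of i.v. therapy (steady state), in 4-h intervals from infusion start (0–4 to 20–24 h), stored at −80°C and sterile filtered. It was serially diluted twofold (1:0 to 1:131,072) in the patient's drug-free pre-dose urine. Microdilution used an inoculum of 1.0 x 10^6–9.5 x 10^6 CFU/ml, incubated 18 h at 37°C, then subcultured 24 h on blood agar. The endpoint was >99.9% kill, reported as reciprocal titer.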

Escherichia coli [2] = test: Antimicrobial activity against Escherichia coli 1821386 B-D isolated from patient with pyelonephritis assessed as >3-log reduction in urinary bacterial titer after 20 hrs; format: functional, Urine
Outline: (§2)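 Urine was collected on day 3 of i.v. therapy (steady state) over 4-h intervals from infusion start (0–4 to 20–24 h), stored at –80°C and sterile filtered. It was serially diluted twofold (1:0 up to 1:131,072) in the patient's own pre-dose drug-free urine. Microdilution used a final inoculum of 1.0 x 10^6 to 9.5 x 10^6 CFU/ml, incubated 18 h at 37°C in air. 10 µl was subcultured onto 5% blood Columbia agar for 24 h at 37°C. The bactericidal endpoint was >99.9% (>3-log) kill, reported as a reciprocal titer.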

Pseudomonas aeruginosa [3] = test: Antimicrobial activity against Pseudomonas aeruginosa 2062713 B-Q isolated from patient with pyelonephritis assessed as >3-log reduction in urinary bacterial titer after 16 hrs; format: functional, Urine
Escherichia coli [4] = test: Antimicrobial activity against Escherichia coli 1821386 B-D isolated from patient with pyelonephritis assessed as >3-log reduction in urinary bacterial titer after 16 hrs; format: functional, Urine; outline: as §2
Escherichia coli [5] = test: Antimicrobial activity against Escherichia coli 1780064 A-X isolated from patient with pyelonephritis assessed as >3-log reduction in urinary bacterial titer after 16 hrs; format: functional, Urine; outline: as §1
[6] = tested on: Staphylococcus epidermidis; test: Antimicrobial activity against Staphylococcus epidermidis 2297262-9 B-V isolated from patient with pyelonephritis assessed as >3-log reduction in urinary bacterial titer after 16 hrs; format: functional, Urine
Pseudomonas aeruginosa [7] = test: Antimicrobial activity against Pseudomonas aeruginosa 2062713 B-Q isolated from patient with pyelonephritis assessed as >3-log reduction in urinary bacterial titer after 12 hrs; format: functional, Urine
Pseudomonas aeruginosa [8] = test: Antimicrobial activity against Pseudomonas aeruginosa 1821383 B-E isolated from patient with pyelonephritis by Etest; format: functional
Escherichia coli [9] = test: Antimicrobial activity against Escherichia coli 2062716 B-R isolated from patient with pyelonephritis by Etest; format: functional
Escherichia coli [10] = test: Antimicrobial activity against Escherichia coli 1821386 B-D isolated from patient with pyelonephritis by Etest; format: functional
Enterococcus faecalis [11] = test: Antimicrobial activity against Enterococcus faecalis 2215767-10 B-S isolated from patient with pyelonephritis by Etest; format: functional
Staphylococcus aureus [12] = test: Antimicrobial activity against Staphylococcus aureus 2215767-9 B-S isolated from patient with pyelonephritis assessed as >3-log reduction in urinary bacterial titer after 12 hrs; format: functional, Urine
[13] = tested on: Staphylococcus epidermidis; test: Antimicrobial activity against Staphylococcus epidermidis 1949822 B-J isolated from patient with pyelonephritis assessed as >3-log reduction in urinary bacterial titer after 8 hrs; format: functional, Urine
Escherichia coli [14] = test: Antimicrobial activity against Escherichia coli 1780064 A-X isolated from patient with pyelonephritis assessed as >3-log reduction in urinary bacterial titer after 8 hrs; format: functional, Urine; outline: as §2
Enterococcus faecalis [15] = test: Antimicrobial activity against Enterococcus faecalis 2297262-10 B-V isolated from patient with pyelonephritis assessed as >3-log reduction in urinary bacterial titer after 8 hrs; format: functional, Urine; outline: as §1
Staphylococcus aureus [16] = test: Antimicrobial activity against Staphylococcus aureus 1889640 A-Z isolated from patient with pyelonephritis assessed as >3-log reduction in urinary bacterial titer after 4 hrs; format: functional, Urine
Pseudomonas aeruginosa [17] = test: Antimicrobial activity against Pseudomonas aeruginosa 1821383 B-E isolated from patient with pyelonephritis assessed as >3-log reduction in urinary bacterial titer after 4 hrs; format: functional, Urine
Escherichia coli [18] = test: Antimicrobial activity against Escherichia coli 1821386 B-D isolated from patient with pyelonephritis assessed as >3-log reduction in urinary bacterial titer after 24 hrs; format: functional, Urine; outline: as §2
Escherichia coli [19] = test: Antimicrobial activity against Escherichia coli 2297257 B-W isolated from patient with pyelonephritis assessed as >3-log reduction in urinary bacterial titer after 20 hrs; format: functional, Urine
Escherichia coli [20] = test: Antimicrobial activity against Escherichia coli 1949826 B-L isolated from patient with pyelonephritis assessed as >3-log reduction in urinary bacterial titer after 16 hrs; format: functional, Urine
Outline: (§3)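 Patient urine was collected on day 3 of i.v. therapy (steady state) over 4-h intervals after infusion start, stored at –80°C, and sterile filtered. It was twofold serially diluted (1:0 to 1:131,072) in the patient's own pre-dose drug-free urine, inoculated to 1.0 x 10^6–9.5 x 10^6 CFU/ml, and incubated for 18 h at 37°C. Subcultures were grown on blood agar for 24 h. The UBT is the reciprocal of the highest dilution giving >99.9% kill.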

Escherichia coli [21] = test: Antimicrobial activity against Escherichia coli 1889646 B-F isolated from patient with pyelonephritis assessed as >3-log reduction in urinary bacterial titer after 16 hrs; format: functional, Urine; outline: as §2
Escherichia coli [22] = test: Antimicrobial activity against Escherichia coli 1949826 B-L isolated from patient with pyelonephritis assessed as >3-log reduction in urinary bacterial titer after 12 hrs; format: functional, Urine; outline: as §3
Escherichia coli [23] = test: Antimicrobial activity against Escherichia coli 1889646 B-F isolated from patient with pyelonephritis assessed as >3-log reduction in urinary bacterial titer after 12 hrs; format: functional, Urine; outline: as §2
Escherichia coli [24] = test: Antimicrobial activity against Escherichia coli 1889645 B-I isolated from patient with pyelonephritis by Etest; format: functional
Escherichia coli [25] = test: Antimicrobial activity against Escherichia coli 2297257 B-W isolated from patient with pyelonephritis assessed as >3-log reduction in urinary bacterial titer after 12 hrs; format: functional, Urine
Escherichia coli [26] = test: Antimicrobial activity against Escherichia coli 1949825 B-K isolated from patient with pyelonephritis assessed as >3-log reduction in urinary bacterial titer after 8 hrs; format: functional, Urine; outline: as §3
[27] = tested on: Staphylococcus haemolyticus; test: Antimicrobial activity against Staphylococcus haemolyticus 1949819 B-M isolated from patient with pyelonephritis assessed as >3-log reduction in urinary bacterial titer after 8 hrs; format: functional, Urine
Escherichia coli [28] = test: Antimicrobial activity against Escherichia coli 1949825 B-K isolated from patient with pyelonephritis assessed as >3-log reduction in urinary bacterial titer after 4 hrs; format: functional, Urine; outline: as §3
[29] = T>MIC in Prevotella spp.-infected patient at 250 to 1000 mg/kg administered every 8 hrs; format: functional; settings: dose mg/kg 250-1000; pooled result: one value given for 10 cell lines, strains, targets or settings
Escherichia coli [30] = test: Antimicrobial activity against Escherichia coli 1949826 B-L isolated from patient with pyelonephritis assessed as >3-log reduction in urinary bacterial titer after 24 hrs; format: functional, Urine; outline: as §3
Escherichia coli [31] = test: Antimicrobial activity against Escherichia coli 1889646 B-F isolated from patient with pyelonephritis assessed as >3-log reduction in urinary bacterial titer after 24 hrs; format: functional, Urine; outline: as §2
Escherichia coli [32] = test: Antimicrobial activity against Escherichia coli 2297257 B-W isolated from patient with pyelonephritis assessed as >3-log reduction in urinary bacterial titer after 24 hrs; format: functional, Urine
Escherichia coli [33] = test: Antimicrobial activity against Escherichia coli 2062717 B-P isolated from patient with pyelonephritis assessed as >3-log reduction in urinary bacterial titer after 20 hrs; format: functional, Urine
Escherichia coli [34] = test: Antimicrobial activity against Escherichia coli 1889645 B-I isolated from patient with pyelonephritis assessed as >3-log reduction in urinary bacterial titer after 20 hrs; format: functional, Urine; outline: as §2

Question: Which results are given for `C[C@H]1COc2c(N3CCN(C)CC3)c(F)cc3c(=O)c(C(=O)O)cn1c23.C[C@H]1COc2c(N3CCN(C)CC3)c(F)cc3c(=O)c(C(=O)O)cn1c23.O` [LEVOFLOXACIN]?
Answer: Time (Enterococcus faecalis [1]): 0 h; urinary bactericidal titer (Escherichia coli [2]): 2048 reciprocal titer; urinary bactericidal titer (Pseudomonas aeruginosa [3]): 4 reciprocal titer; urinary bactericidal titer (Escherichia coli [4]): 4096 reciprocal titer; urinary bactericidal titer (Escherichia coli [5]): 128 reciprocal titer; urinary bactericidal titer [6]: 2 reciprocal titer; urinary bactericidal titer (Pseudomonas aeruginosa [7]): 4 reciprocal titer; MIC (Pseudomonas aeruginosa [8]): 0.25 µg/mL; MIC (Escherichia coli [9]): 0.032 µg/mL; MIC (Escherichia coli [10]): < 0.03 µg/mL; MIC (Enterococcus faecalis [11]): > 32 µg/mL; urinary bactericidal titer (Staphylococcus aureus [12]): 1 reciprocal titer; urinary bactericidal titer [13]: 4 reciprocal titer; urinary bactericidal titer (Escherichia coli [14]): 512 reciprocal titer; urinary bactericidal titer (Enterococcus faecalis [15]): 0 reciprocal titer; urinary bactericidal titer (Staphylococcus aureus [16]): 256 reciprocal titer; urinary bactericidal titer (Pseudomonas aeruginosa [17]): 32 reciprocal titer; urinary bactericidal titer (Escherichia coli [18]): 2048 reciprocal titer

Question: Which urinary bactericidal titer (Escherichia coli [19]) does the source give for `C[C@@H](O)[C@H]1C(=O)N2C(C(=O)O)=C(S[C@@H]3CN[C@H](CNS(N)(=O)=O)C3)[C@H](C)[C@H]12` [DORIPENEM] here?
Answer: 32800 titer

Question: And the urinary bactericidal titer (Escherichia coli [20])?
Answer: 32800

Question: And the urinary bactericidal titer (Escherichia coli [21])?
Answer: 8192 reciprocal titer

Question: And the urinary bactericidal titer (Escherichia coli [22])?
Answer: 131000 reciprocal titer

Question: What about the urinary bactericidal titer (Escherichia coli [23]) of the same compound?
Answer: 32800 reciprocal titer

Question: And the MIC (Escherichia coli [24])?
Answer: 0.03 µg/mL (≈ 0.0713 µM)

Question: What about the urinary bactericidal titer (Escherichia coli [25]) of the same compound?
Answer: 16400 reciprocal titer

Question: And the urinary bactericidal titer (Escherichia coli [26])?
Answer: 4096 reciprocal titer

Question: And the urinary bactericidal titer [27]?
Answer: 128 reciprocal titer

Question: And the urinary bactericidal titer (Escherichia coli [28])?
Answer: 16400 reciprocal titer

Question: And the “fT>MIC” value [29]?
Answer: 35%

Question: What about the urinary bactericidal titer (Escherichia coli [30]) of the same compound?
Answer: 16400 reciprocal titer

Question: And the urinary bactericidal titer (Escherichia coli [31])?
Answer: 65500 reciprocal titer

Question: What about the urinary bactericidal titer (Escherichia coli [32]) of the same compound?
Answer: 4096 reciprocal titer

Question: And the urinary bactericidal titer (Escherichia coli [33])?
Answer: 32800 reciprocal titer

Question: And the urinary bactericidal titer (Escherichia coli [34])?
Answer: 65500 reciprocal titer
